From ChEMBL document CHEMBL1152589, “Identification and characterization of novel sirtuin inhibitor scaffolds” (Bioorg Med Chem, 2009)
Calls of active or inactive are those of the source. No cut-off for these calls is given here.

Tests used:
[1] = target: T1, NAD-dependent protein deacetylase HST2 (Saccharomyces cerevisiae S288c, UniProt P53686); test: Inhibition of yeast Hst2 by fluorimetric assay
[2] = target: NAD-dependent protein deacetylase HST2 (Saccharomyces cerevisiae S288c) (UniProt P53686); test: Inhibition of yeast Hst2 assessed as residual activity at 500 uM by fluorimetric assay relative to control
NAD-dependent protein deacetylase HST2 (Saccharomyces cerevisiae S288c), sequence (P53686 whole entry): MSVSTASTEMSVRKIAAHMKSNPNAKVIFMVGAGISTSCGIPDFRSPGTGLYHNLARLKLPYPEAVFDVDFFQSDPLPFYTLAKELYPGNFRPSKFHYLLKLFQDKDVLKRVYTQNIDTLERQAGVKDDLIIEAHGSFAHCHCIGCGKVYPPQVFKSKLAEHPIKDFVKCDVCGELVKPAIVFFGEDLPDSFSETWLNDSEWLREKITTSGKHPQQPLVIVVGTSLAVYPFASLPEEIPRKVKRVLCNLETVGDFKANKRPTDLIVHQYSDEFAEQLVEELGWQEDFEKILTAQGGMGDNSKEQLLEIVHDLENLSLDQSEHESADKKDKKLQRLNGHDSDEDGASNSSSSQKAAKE

[3] = target: NAD-dependent protein deacetylase HST2 (Saccharomyces cerevisiae S288c) (UniProt P53686); test: Inhibition of yeast Hst2 assessed as residual activity at 50 uM by fluorimetric assay relative to control
[4] = target: T2, NAD-dependent protein deacetylase sirtuin-2 (Homo sapiens) (UniProt Q8IXJ6); test: Inhibition of human SIRT2 by fluorogenic assay; design: concentration or dose not given beside the values
T2 sequence (whole entry): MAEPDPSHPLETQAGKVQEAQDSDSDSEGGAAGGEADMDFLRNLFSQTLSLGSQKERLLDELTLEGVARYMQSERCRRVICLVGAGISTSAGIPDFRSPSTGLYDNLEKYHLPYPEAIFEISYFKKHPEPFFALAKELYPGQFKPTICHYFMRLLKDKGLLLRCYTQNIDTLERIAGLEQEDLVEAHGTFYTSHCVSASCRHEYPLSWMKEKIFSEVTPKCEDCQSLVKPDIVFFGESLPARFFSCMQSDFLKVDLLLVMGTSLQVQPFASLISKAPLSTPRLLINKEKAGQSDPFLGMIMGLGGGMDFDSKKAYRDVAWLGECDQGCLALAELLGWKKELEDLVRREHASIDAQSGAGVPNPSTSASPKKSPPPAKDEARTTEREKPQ
How it was run: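 Human SIRT2 isoform II construct with extra N-terminal residues, expressed in E. coli BL21-Gold (DE3) as a His6 fusion. Purified by Ni-NTA, with the tag removed by thrombin, then Q sepharose and Superdex-200 gel filtration. Assayed by fluorigenic deacetylation of Fluor de Lys-SIRT1 substrate.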

[5] = target: NAD-dependent histone deacetylase SIR2 (Saccharomyces cerevisiae S288c) (UniProt P06700); test: Inhibition of Sir2 in Saccharomyces cerevisiae inserted URA3 reporter gene assessed as reduction of […] resistance at 1 mM by telomere silencing assay
NAD-dependent histone deacetylase SIR2 (Saccharomyces cerevisiae S288c), sequence (P06700 whole entry): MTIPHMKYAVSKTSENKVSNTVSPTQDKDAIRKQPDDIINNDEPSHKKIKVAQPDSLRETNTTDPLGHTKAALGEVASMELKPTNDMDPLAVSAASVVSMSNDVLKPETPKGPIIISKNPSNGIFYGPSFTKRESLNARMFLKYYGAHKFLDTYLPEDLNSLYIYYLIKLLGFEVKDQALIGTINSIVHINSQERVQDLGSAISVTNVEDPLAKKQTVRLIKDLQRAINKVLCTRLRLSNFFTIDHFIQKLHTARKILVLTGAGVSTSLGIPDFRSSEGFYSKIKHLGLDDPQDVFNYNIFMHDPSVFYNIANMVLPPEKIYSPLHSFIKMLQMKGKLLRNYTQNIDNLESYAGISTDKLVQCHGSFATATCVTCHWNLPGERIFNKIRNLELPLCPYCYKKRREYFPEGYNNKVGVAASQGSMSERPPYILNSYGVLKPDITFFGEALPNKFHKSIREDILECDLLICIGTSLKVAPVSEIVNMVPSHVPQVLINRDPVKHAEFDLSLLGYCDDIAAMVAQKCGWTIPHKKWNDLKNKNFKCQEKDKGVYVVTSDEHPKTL

[6] = target: T1, NAD-dependent protein deacetylase HST2; test: Mixed inhibition of yeast Hst2 using Acetyl-lysine substrate
[7] = target: NAD-dependent histone deacetylase SIR2 (Saccharomyces cerevisiae S288c) (UniProt P06700); test: Inhibition of Sir2 in Saccharomyces cerevisiae inserted URA3 reporter gene assessed as reduction of […] resistance at 10 uM by telomere silencing assay
[8] = target: T3, NAD-dependent protein deacetylase sirtuin-1 (Homo sapiens, UniProt Q96EB6); test: Inhibition of human full length SIRT1 expressed in DE3 cells by fluorimetric assay; assay type: cell-based
T3 sequence (Q96EB6 whole entry): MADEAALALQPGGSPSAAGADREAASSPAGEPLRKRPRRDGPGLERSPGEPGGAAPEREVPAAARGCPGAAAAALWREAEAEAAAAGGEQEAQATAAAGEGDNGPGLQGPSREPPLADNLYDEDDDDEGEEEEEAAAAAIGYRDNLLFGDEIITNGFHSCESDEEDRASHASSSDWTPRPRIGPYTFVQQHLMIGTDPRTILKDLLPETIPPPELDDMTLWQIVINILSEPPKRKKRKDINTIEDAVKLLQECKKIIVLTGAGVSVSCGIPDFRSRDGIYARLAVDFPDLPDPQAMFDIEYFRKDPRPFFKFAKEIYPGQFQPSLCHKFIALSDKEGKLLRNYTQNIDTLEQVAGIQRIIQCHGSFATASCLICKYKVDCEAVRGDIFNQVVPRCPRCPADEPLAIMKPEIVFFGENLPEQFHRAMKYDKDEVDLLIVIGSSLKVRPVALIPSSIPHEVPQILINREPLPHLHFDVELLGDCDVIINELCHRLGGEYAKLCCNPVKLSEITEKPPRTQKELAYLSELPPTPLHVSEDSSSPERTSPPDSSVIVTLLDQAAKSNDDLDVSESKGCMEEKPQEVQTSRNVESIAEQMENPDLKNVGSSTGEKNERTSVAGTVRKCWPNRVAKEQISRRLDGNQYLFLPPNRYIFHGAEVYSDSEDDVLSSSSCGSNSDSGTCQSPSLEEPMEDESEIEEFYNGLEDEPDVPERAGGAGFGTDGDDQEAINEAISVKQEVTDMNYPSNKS

[9] = target: NAD-dependent histone deacetylase SIR2 (Saccharomyces cerevisiae S288c) (UniProt P06700); test: Inhibition of Sir2 in Saccharomyces cerevisiae inserted URA3 reporter gene assessed as reduction of […] resistance at 40 uM by telomere silencing assay

T1 sequence (P53686 whole entry): as the sequence (P53686 whole entry) above

Row | SMILES | Activity [2] | Activity [3] | also measured
1 | NC(=O)C1CCCCc2c1[nH]c1ccc(Cl)cc21 (centres undefined) | – | – | IC50 ([1]; read-out: IC50): 1.3 µM
2 | CN(C)CCCCC(=O)Nc1ccc(NC(=S)NC(=O)c2ccc(C(C)(C)C)cc2)cc1 | – | – | IC50 ([1]; read-out: IC50): > 100 µM
3 | Cc1ccc(OCCCC(=O)Oc2ccc3c(c2)CCC3)c(C)c1 | 49% | 93% | –
4 | Nc1ccc2c(c1)C(=O)N(CCC(=O)O)C2 | – | – | IC50 [1]: Not Active
5 | Cc1ccc(OCCCC(=O)Oc2ccc3c(C)cc(=O)oc3c2)cc1 | 57% | 99% | –
6 | CC(C)C(=O)CCN1C(=O)c2ccccc2C1=O | – | – | IC50 [1]: Not Active
7 | Nc1cccc(Cc2cccc(N)c2)c1 | 100% | 100% | –
8 | COCC#CC1c2cc(O)c(OC)cc2CCN1C (centres undefined) | – | – | Activity [4]: 92.1%
9 | COCC#CC1(C)c2cc(O)c(OC)cc2CCN1C (centres undefined) | 100% | 100% | –
10 | C[S+]([O-])CCC(C(=O)O)N1C(=O)c2ccccc2C1=O (centres undefined) | – | – | IC50 [1]: Not Active
11 | O=C(O)CCN1Cc2ccccc2C1=O | – | – | IC50 ([1]; read-out: IC50): 19.9 µM; Activity [5]: Active; Activity [4]: 89%
12 | Cc1cc(Cl)c(O)c(Cc2c(O)c(Cl)cc(Cl)c2Cl)c1Cl | – | – | Ki [6]: 2.5 µM; IC50 ([1]; read-out: IC50): 12.5 µM; Activity [7]: Active; Activity [4]: 18.5%; IC50 [8]: 34 µM; Activity [9]: Active
13 | Cc1cc(=O)oc2cc(OC(=O)COc3ccccc3)ccc12 | 45% | 91% | –
14 | O=C1c2ccccc2C(=O)N1CCBr | – | – | IC50 [1]: Not Active
15 | NC(=O)c1cccnc1 | – | – | Activity [4]: 26%
16 | COc1ccc(OCCCC(=O)Oc2ccc3c(C)cc(=O)oc3c2)cc1 | 35% | 93% | –
17 | Cc1ccc2[nH]c3c(c2c1)CCCCC3C(N)=O (centres undefined) | – | – | IC50 ([1]; read-out: IC50): 14.5 µM; IC50 [8]: 0.64 µM
18 | Cc1cc(Cc2cc(C)c(O)c(C)c2)cc(C)c1O | 43% | 89% | –
19 | Cn1cc(C2=C(c3cn(CCCSC(=N)N)c4ccccc34)C(=O)NC2=O)c2ccccc21 [BISINDOLYLMALEIMIDE IX] | – | – | IC50 ([1]; read-out: IC50): 20 µM
20 | OC(c1ccccc1)c1ccc(C(F)(F)F)cc1 (centres undefined) | 81% | 100% | –

Row | SMILES | Activity [2] | Activity [3] | also measured
21 | C#CC1c2cc(O)c(OC)cc2CCN1C (centres undefined) | 86% | 100% | –
22 | COC/C=C/C1c2cc(O)c(OC)cc2CCN1C (centres undefined) | 94% | 97% | –
23 | Oc1c(Cc2ccccc2Cl)ccc2cccnc12 | 100% | 100% | –
24 | O=C(O)CCN1C(=O)c2ccc(-c3nc4ccccc4c(=O)o3)cc2C1=O | – | – | IC50 [1]: Not Active
25 | Cc1cccc(OCC(=O)Oc2ccc3c(C)cc(=O)oc3c2)c1 | 13% | 90% | –
26 | Cc1c(Cl)c(=O)oc2cc(OC(=O)CCNC(=O)Oc3ccccc3)ccc12 | 74% | 100% | –
27 | C#C[C@@H]1c2cc(O)c(OC)cc2CCN1C | 74% | 97% | –
28 | COc1cc2c(cc1O)CN(C)CC2 | 98% | 100% | –
29 | COCCCC1c2cc(O)c(OC)cc2CCN1C (centres undefined) | 92% | 99% | –
30 | Cc1c(Cl)c(=O)oc2cc(OC(=O)CCCOc3ccc(Cl)cc3Cl)ccc12 | 68% | 90% | –
31 | COc1ccc(OCCCC(=O)Oc2ccc3c(c2)CCC3)cc1 | 58% | 95% | –
32 | C#C[C@H]1c2cc(O)c(OC)cc2CCN1C | 70% | 96% | –
33 | Oc1ccc(Cc2ccccc2)cc1 | 88% | 100% | –
34 | COCC#CC1c2cc(O)c(OC)cc2CCN1Cc1ccc(OC)cc1 (centres undefined) | – | – | IC50 ([1]; read-out: IC50): 260 µM
35 | CCc1ccc(OCCCC(=O)Oc2ccc3c(C)cc(=O)oc3c2)cc1 | 53% | 86% | –
36 | Cc1ccc(OCCCC(=O)Oc2ccc3c(C)cc(=O)oc3c2)c(C)c1 | 51% | 90% | –
37 | O=C1CCc2c(ccc3ccccc23)O1 [SPLITOMICIN] | – | – | IC50 ([1]; read-out: IC50): > 600 µM
38 | O=C(O)CCCN1C(=O)c2ccccc2C1=O | – | – | IC50 [1]: Not Active
39 | O=C(O)CCN1C(=O)c2cc(Cl)c(Cl)cc2C1=O | – | – | IC50 [1]: Not Active
